A3A deaminase – blocks human APOBEC3A ssDNA deamination; hit rate 0.41% among 330,000; recombinant A3A, FAM/TAMRA ssDNA deamination fluorescence; inhibition, % at 20 µM; AID 493011;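 active = at least 40% inhibition at 20 µM here, with at most 30% in a related deaminase screen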;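 note: plate controls were A3A with DMSO for no effect and wells lacking A3A enzyme for full effect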
ABHD5 PLIN5 PPI – ABHD5-PLIN5 protein interaction inhibition | Q00G26+Q8WTS1 | Split G. princeps luciferase complementation, luminescence, 4 h | inhibition, % at 4 µM | hit rate 0.78% among 360,000;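 active = inhibition above the mean inhibition across every tested compound plus 3 SD, cut at about 22% in these data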;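 note: 0% = DMSO only wells and the 100% control is not disclosed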
HCV NS3 hel inh – inhibitors of Hepatitis C virus NS3 helicase. inhibition, % at 10.9 µM. NS3 helicase DNA unwinding, Cy5 molecular beacon fluorescence. hit rate 0.56% among 290,000;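 active = inhibition above the mean of all tested compounds plus 3 SD, set per campaign, cut at about 35% in these data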;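 note: 0% = DMSO wells and 100% = thioflavine S control wells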
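test system = hepatitis C virus NS3 helicase domain fragment enzyme | reagent = annealed dual-labelled DNA beacon duplex, ATP-started | times = 1 h at 25 °C | detection = Cy5 fluorescence, 0 and 60 min reads | read-out basis = percent inhibition from t60/t0 fluorescence ratio | control set = DMSO and thioflavine S | replication = one well per compound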
PRMT1 inh – PRMT1 (human) inhibition, primary screen; Q99873; inhibition, % at 2.79 µM; recombinant PRMT1, activity-based probe fluorescence polarization; hit rate 1.3% among 370,000;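 active = inhibition above about 21% made by adding two undisclosed values, limit read from the data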
Target sequence (Q99873 whole entry, looked up): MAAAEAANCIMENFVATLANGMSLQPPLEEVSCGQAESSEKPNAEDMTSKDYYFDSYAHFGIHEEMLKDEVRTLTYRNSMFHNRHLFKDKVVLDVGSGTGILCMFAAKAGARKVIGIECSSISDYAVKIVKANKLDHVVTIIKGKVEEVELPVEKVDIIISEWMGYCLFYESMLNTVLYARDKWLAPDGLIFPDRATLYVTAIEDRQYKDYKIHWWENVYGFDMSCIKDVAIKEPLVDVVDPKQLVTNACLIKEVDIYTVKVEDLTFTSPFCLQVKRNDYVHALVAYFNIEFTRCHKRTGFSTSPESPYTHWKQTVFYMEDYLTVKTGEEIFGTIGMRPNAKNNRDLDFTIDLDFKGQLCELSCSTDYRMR
core dimer inh – HCV core protein dimerization inhibition | AID 1899 | TR-FRET GST/Flag-core106 dimerization, 1536-well | hit rate 0.33% among 300,000 | inhibition, % at 5 µM;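 active = inhibition above the mean of all tested compounds plus 3 SD, set per screening campaign, cut at about 45% in these data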
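System: GST-tagged and Flag-tagged HCV core protein residues 1-106 / Input: core106 proteins, GST 13.5 nM and Flag 17 nM / Buffer or medium: KF-containing HEPES buffer, pH 7.45, DTT, CHAPS, BSA / Probe or stimulus: Eu-anti-GST and XL665-anti-Flag labelled anti-tag antibodies / Schedule: 4 h, 22.5 °C incubation / Technique: TR-FRET 671 and 617 nm emission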
APOBEC3G inh – inhibitors of human APOBEC3G DNA deaminase. recombinant A3G, ssDNA deamination FAM/TAMRA fluorescence. inhibition, % at 20 µM. hit rate 0.28% among 330,000. AID 493012;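 active = inhibition of at least 40% at 20 µM, with no more than 30% in the related APOBEC3A deaminase screen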;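 note: plate controls were DMSO wells with A3G for no effect and wells lacking A3G enzyme for full effect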
* hit, by the source's call; ! = a repeat was not active. In the library only some 2.9% were active in any assay of this set; here they are far more common.

Results for CC(C)CC(=O)/C(=C\c1ccc(Cl)cc1Cl)n1cncn1 ?
ABHD5 PLIN5 PPI: 95*; HCV NS3 hel inh: 8

How did O=C(COC(=O)CN1C(=O)C2CCCCC2C1=O)Nc1cc(F)ccc1F (centres undefined) do in these assays?
A3A deaminase: -2; ABHD5 PLIN5 PPI: -3; PRMT1 inh: -2; APOBEC3G inh: -8

How did O=[N+]([O-])c1ccc(SNc2ccccc2)c([N+](=O)[O-])c1 do in these assays?
ABHD5 PLIN5 PPI: -7; PRMT1 inh: 0

What do the screens show for `Cc1ccc(NC(=O)CCCN2C(=O)/C(=C/C=C/c3ccccc3)SC2=S)cc1`?
A3A deaminase: -4; ABHD5 PLIN5 PPI: 4; HCV NS3 hel inh: 19; PRMT1 inh: -1; core dimer inh: 57*; APOBEC3G inh: -11

What do the screens show for `O=c1/c(=C/c2ccco2)sc2nc(-c3ccccc3Br)nn12`?
A3A deaminase: 22; ABHD5 PLIN5 PPI: -2; HCV NS3 hel inh: 20; PRMT1 inh: 7; core dimer inh: 10; APOBEC3G inh: 7

What do the screens show for `CCOc1ccc(C2C(C#N)=C(N)SC(N)=C2C#N)cc1OC`?
A3A deaminase: -5; HCV NS3 hel inh: 14; core dimer inh: 57*; APOBEC3G inh: -10

How did Cc1nn(-c2ccccc2)c(C)c1C(=O)OC/C(O)=C(\C#N)c1nc2ccccc2[nH]1 do in these assays?
A3A deaminase: -1; ABHD5 PLIN5 PPI: 2; HCV NS3 hel inh: -9; PRMT1 inh: 1; core dimer inh: 67*; APOBEC3G inh: -1

What do the screens show for `COC1=C(Br)C(=O)c2nc(C)ccc2C1=O`?
ABHD5 PLIN5 PPI: -49; PRMT1 inh: 28*

Results for Cc1ccc(N2C(=O)c3cccc4c(C(=O)O)ccc(c34)C2=O)cc1 ?
A3A deaminase: -1; HCV NS3 hel inh: 3; PRMT1 inh: 2; core dimer inh: -1; APOBEC3G inh: 1

What do the screens show for `O=c1c2ccccc2c(C=Nc2ccc(S(=O)(=O)N3CCCCC3)cc2)c(O)n1-c1ccc(Cl)cn1`?
A3A deaminase: -2; ABHD5 PLIN5 PPI: -4; HCV NS3 hel inh: 11; PRMT1 inh: -2; core dimer inh: 60*; APOBEC3G inh: -9

How did CCN(CC)c1ccc(N=Cc2cc(Br)ccc2O)cc1 do in these assays?
A3A deaminase: -3; ABHD5 PLIN5 PPI: 7; HCV NS3 hel inh: 27; PRMT1 inh: 22*; core dimer inh: 3; APOBEC3G inh: -3

How did COCCOC(=O)c1c(C)n(C)c2ccc(OC(=O)c3c(OC)cccc3OC)cc12 do in these assays?
A3A deaminase: 2; ABHD5 PLIN5 PPI: -3; HCV NS3 hel inh: -15; PRMT1 inh: 46*; core dimer inh: -12; APOBEC3G inh: 27

How did COc1cccc(NC(=O)/C=C/c2ccco2)c1 do in these assays?
A3A deaminase: 2; ABHD5 PLIN5 PPI: 9; HCV NS3 hel inh: 4; PRMT1 inh: 11; core dimer inh: 4; APOBEC3G inh: -4

How did Cc1cccc(C)c1NC(=O)c1csc(COCCO)n1 do in these assays?
ABHD5 PLIN5 PPI: -1; PRMT1 inh: 4

What do the screens show for `CC1CCCCC1N(C)C1CCN(C(=O)CNC(=O)/C=C/c2cccc(Cl)c2)CC1` (centres undefined)?
A3A deaminase: -5; ABHD5 PLIN5 PPI: 6; HCV NS3 hel inh: 7; PRMT1 inh: 22*; core dimer inh: -7; APOBEC3G inh: -3

Results for COc1ccc(-c2csc(NC(=O)c3c(C)noc3C)n2)cc1OC ?
ABHD5 PLIN5 PPI: 4; PRMT1 inh: 3

What do the screens show for `COC(=O)C1=C(C)NC(=O)NC1c1ccc(-c2ccc(Cl)cc2)o1` (centres undefined)?
A3A deaminase: 1; ABHD5 PLIN5 PPI: 4; HCV NS3 hel inh: 3; PRMT1 inh: 4; core dimer inh: 2; APOBEC3G inh: -1

Results for Cc1cccc(/C=C/C(=O)c2cc(Br)ccc(=O)c2O)c1 ?
A3A deaminase: 19; ABHD5 PLIN5 PPI: 23*; HCV NS3 hel inh: 23; PRMT1 inh: 37*; core dimer inh: 3; APOBEC3G inh: 7

High-throughput results from PubChem BioAssay.
